The record followed here is PubChem BioAssay AID463141 (The Scripps Research Institute Molecular Screening Center, 2010).

Several values for one entry are separate records, joined by “and”; a condition that tells them apart may be missing. Equal entries are not always repeated. About 350 (0.11%) of roughly 330,000 compounds were called active. What follows is part of a selection rich in actives, with near analogues and random picks from the rest. A number with no mark means an inactive call.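 The calls were made as follows: active = activation above the mean of all tested compounds plus 3 SD (cut at about 21% in these data); inactive = the rest.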

Chain of Caspase-3 (Homo sapiens) (P42574 whole entry D9A/D28A/D175A): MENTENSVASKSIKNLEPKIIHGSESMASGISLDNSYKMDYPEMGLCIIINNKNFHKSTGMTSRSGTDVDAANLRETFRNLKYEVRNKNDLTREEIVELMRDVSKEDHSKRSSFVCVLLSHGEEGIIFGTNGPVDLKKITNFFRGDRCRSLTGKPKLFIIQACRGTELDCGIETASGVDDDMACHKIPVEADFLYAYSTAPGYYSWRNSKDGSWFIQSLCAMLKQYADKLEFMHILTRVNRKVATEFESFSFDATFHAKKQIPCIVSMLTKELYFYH

The experiment addresses Caspase-3 (Homo sapiens) (UniProt P42574). The experiment in a line: activators of human procaspase-3 D3A mutant, primary screen, biochemical, absorbance, PC-3 D3A mutant, single concentration (AID 463141).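 Also: 0% = DMSO alone and 100% = DMSO wells spiked with extra 5 µM PC-3 D3A.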 Conditions: recombinant procaspase-3 D3A, Ac-DEVD-pNA absorbance 405 nm; at 8.5 µM; active compounds read high. In a few lines:
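Assay system: Autoprocessing-dead procaspase-3 D3A mutant enzyme; also added: Ac-DEVD-pNA; doses: one concentration, 8.5 µM nominal, 0.8% DMSO; times: 1 h compound preincubation, 2 h substrate hydrolysis at 25 °C; technique: 405 nm absorbance of p-nitroaniline, reads at 0 and 120 min; measure: % activation between DMSO and enzyme-spiked controls; repeats: single replicate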
As for `COC(=O)c1cc(OC)c(OC)cc1NC(=O)C1CCCO1` (stereo unspecified), the activation was -0.83%. With `Cc1ccc(S(=O)(=O)NNC(=S)NC(C)(C)C)cc1` the figure was 9.08%.

Regarding `COc1ccc(C)cc1Nc1nc(C)nc2c1oc1ccccc12`, the activation was 4.37%. Next, `COc1ccccc1N=C(C)C1=C(O)COC1=O`: -3.88%; `N#Cc1ccc(C2N=C(c3ccccc3)NO2)cc1` (stereo unspecified): -2.62%; `Cc1ccc(NC2CCCN(C(=O)CCc3cn[nH]c3)C2)cc1C` (stereo unspecified): 8.07%. Consider `O=C(NCc1ccccc1)[C@@H]1CSC2c3ccccc3C(=O)N21` (stereo partly specified), for which the activation is 5.1%.

With `Cc1ccccc1CSCCNC(=O)c1ccc(N(C)S(=O)(=O)c2ccccc2)cc1`, the activation is -1.26%. Consider `COc1ccc(-c2sc3ccc(OC)cc3c2C#Cc2ccccn2)cc1`, for which the activation is 21.3% (active). In the case of `COc1ccc(S(=O)(=O)N(CCCN2CCCC2=O)Cc2cc3c(C)ccc(C)c3[nH]c2=O)cc1`, the activation was -7.13%. Next, `COC(CCN(C)C)(c1ccccc1)c1ccccc1`: -2.83%. Next, `COc1ccccc1N1CCN(C(=O)c2cn(-c3ccccc3)nc2-c2cccnc2)CC1`: -2.98%; `COc1ccc(/C=N/Nc2nc3ccccc3c(=O)[nH]2)cc1`: 30.4% (active). In the case of `O=C(CCNc1n[nH]c(=O)[nH]c1=O)N/N=C\c1ccc(Br)cc1`, the activation was -3.48%. With `O=C(COC(=O)c1cccc(Cl)c1)NC(=O)NCc1ccccc1`, the activation is 7.09%. Take `Oc1ccccc1C1=NN(c2ccccc2)C(c2ccccc2)C1` (stereo unspecified): the activation is 32.8% (active). With `COc1cc(NC(=O)c2ccc(-c3csc(C)n3)cc2)c(OC)cc1Cl` the figure was 3.93%. Next, `CC(=O)Oc1ccccc1C1=NN(C(C)=O)C(c2ccccc2)C1` (stereo unspecified): 1.13%; `COc1cc(CNCc2cccs2)cc(Br)c1OC`: 2.29%; `CC(=O)Oc1ccc2c(C)c(CC(C)O)c(=O)oc2c1` (stereo unspecified): 24.1% (active).

As to `Oc1ccc(-c2onc3ccc(Cl)cc23)cc1`, the activation is -12.8%.

Consider `COc1ccc(NC(=S)N2N=CCC2c2ccccc2)cc1` (stereo unspecified), for which the activation was 11.4%. Turning to `NC[C@H](Cc1ccccc1)NCCc1cc(C(F)(F)F)cc(C(F)(F)F)c1`, the activation is -5.68%. For the compound `COc1ccc(/C=N/Nc2ccccc2C(=O)O)cc1`, the activation was 1%. With `CCOc1ccc2nc(NCCNS(=O)(=O)c3ccccc3)c(C#N)cc2c1` the figure was 27.3% (active). With `COc1ccc(CN2CCC(c3nc4ccc(Cl)cc4[nH]3)CC2)cc1` the figure was -3.22%; with `CC(C)OC(=O)c1cc(NC(=O)C2C3CCC(O3)C2C(=O)O)cc(C(=O)OC(C)C)c1` (stereo unspecified), -5.36%. With `O=C(Nc1ccccc1-c1nnn(CC(=O)N2CCCc3ccccc32)n1)c1cccc(Cl)c1` the figure was 0.94%. As to `CCN(CC)c1ccc(NC(=O)CN2CCN(c3ccccn3)CC2)cc1`, the activation was -5.15%. In the case of `COC(=O)Cc1cnc(NC(=O)CSc2nc(C(C)C)cc(=O)[nH]2)s1`, the activation is 5.45%. Next, `O=[N+]([O-])c1ccc(C=Nc2ccc(Cl)cc2Cl)s1`: 6.25%. Next, `COC(=O)C1=C(C)N(C(C)c2ccccc2)C(=O)/C1=C\c1ccco1` (stereo unspecified): 1.04%; `CC(NC(=O)c1ccccc1C(=O)O)c1ccc(-n2ccnc2)cc1` (stereo unspecified): -0.91%. Take `COc1cc(CN2CCN(Cc3ccc(C)cc3)CC2)c([N+](=O)[O-])cc1OC`: the activation is 8.01%. For the compound `COc1ccc2nc(Nc3nc4ccc(NC(C)=O)cc4s3)sc2c1`, the activation was 28.4% (active). Next, `CN1CCCN(C(=O)C2CCCCC2)CC1`: 5.38%; `COc1cccc(-c2cc3nc4c(c(N5CCC6(CC5)OCCO6)n3n2)CCCC4)c1`: 5.55%.

On to `C=CCn1c(SCc2nnc(-c3ccccc3)o2)nnc1C(O)c1ccccc1` (stereo unspecified), for which the activation was -1.35%. Turning to `COc1cc(/C=C/C(=O)OCC(=O)Nc2cccc(Oc3ccccc3)c2)ccc1O`, the activation was -1.86%. With `CCC(C)(C)NC(=O)c1cc([N+](=O)[O-])ccc1N1CCCCC1` the figure was -7.67%; with `CN(C)CCNC(=O)C(C(=O)c1ccccc1)n1ccccc1=O` (stereo unspecified), 2.49%. Take `COC(=O)c1cc(NC(=O)CN2CCC(C(N)=O)(N3CCCCC3)CC2)cc(C(=O)OC)c1`: the activation was 12.7%. Next, `CCC(C)(C)NC(=O)C(c1ccccn1)N(C(=O)c1csnn1)c1ccccc1` (stereo unspecified): 2.32%; `CC(C)C[C@H](NC(=O)[C@@H]1O[C@H]1C(=O)O)C(=O)NCCCCN=C(N)N`: 2.62%.

Take `COCCCNC(=S)N(Cc1ccccc1)Cc1ccc(F)cc1`: the activation is -1.61%. With `CCOc1ccc2c(=O)c(-c3ccc4c(c3)OCCCO4)c(C)oc2c1` the figure was -0.35%; with `O=C(CSC1=NS(=O)(=O)c2cc(F)ccc2N1)Nc1ccccc1F`, -6.67%. Next, `CC(C)OCCCNC(=O)CN1C(=O)/C(=C/c2ccccc2F)Oc2ccccc21`: -1.27%; `COC(=O)[C@@H]1C[C@@]2(O)[C@H](O)[C@H](O)[C@H](O)C[C@H]2N1Cc1ccc(C(C)(C)C)cc1`: 1.49%; `O=C(COc1ccccc1Cl)N1N=C(c2cccs2)CC1c1ccco1` (stereo unspecified): 4.79%. Consider `COc1ccc(/C=N/Nc2nc(-c3ccc(C)cc3)c(C#N)c(=O)[nH]2)cc1`, for which the activation is 8.75%. With `COc1ccccc1CN(C)c1nnnn1-c1ccccc1` the figure was 9.63%; with `Cc1cc(C)n(-c2nc(O)cc(=O)[nH]2)n1`, 13.4%. Next, `CCC(C)N1CC(=O)N2Cc3[nH]c4ccccc4c3C[C@H]2C1=O` (stereo partly specified): 0.63%.

Turning to `Cc1cccc(N=Nc2c(O)[nH]c3ccc(F)cc23)c1`, the activation is 12.6%. With `CCn1c(SCC(=O)Nc2ccc(C)cc2)nc2nc3c(cc2c1=O)CCCC3`, the activation was 3.79%.

Turning to `COc1ccc(CN2CCN(C(=O)CCC(=O)Nc3nnc(C(C)C)s3)CC2)cc1F`, the activation is -6.44%.

In the case of `COc1ccc(CSc2nc(N3CCOCC3)c3c(c2C#N)CC(C)(C)OC3)cc1`, the activation is -2.72%. With `COC(=O)Cc1cc(=O)oc2c(C)c(O)ccc12` the figure was 22.9% (active); with `COc1ccc(CN2[C@@H](CC(=O)O)c3cc(F)ccc3S2(=O)=O)cc1`, 3.51%.

`CN(C)C(=O)N=NC(=O)N(C)C`: the activation is -12.2%. Consider `C=CCSc1ccc(S(=O)(=O)N2CCN(C)CC2)cn1`, for which the activation was 6.46%. For `CC(=O)c1ccc(N=C2SCCCN2C(=O)C2CCCCC2)cc1`, the activation was 8.2%. Next, `CCN(CC)S(=O)(=O)c1ccc(Cl)c(C(=O)NC(C)C(c2cccs2)N2CCCC2)c1` (stereo unspecified): 0.02%. Next, `CCOc1ccccc1CN1CCN(C2CCC2)CC1CCO` (stereo unspecified): 8.07%. Next, `CCOc1ccc2c(c1)cc(CN(C(=O)CC)C1CCCCC1)c1nnnn12`: 0.4%. In the case of `Cc1cccc(C2C3=C(CCCC3=O)N=C3c4ccccc4C(=O)C32)c1` (stereo unspecified), the activation is -13.4%.

Take `CN(CC(=O)NC1CCN(Cc2ccccc2)CC1)S(=O)(=O)c1ccc(Cl)s1`: the activation was 5.81%. With `Cc1ccc(-c2nc(SCC(=O)Nc3ccccc3OC(F)F)c3c(C)c(C(=O)O)sc3n2)cc1`, the activation was -2.33%. In the case of `O=C(NCCS(=O)(=O)c1ccc(Br)cc1)c1ccccc1Cl`, the activation is 3.23%. Next, `CC(=O)c1sc(N/N=C/c2ccc(C(C)C)cc2)nc1C`: -6.85%; `O=C(c1ccc(N2CCOCC2)c([N+](=O)[O-])c1)N1CCN(S(=O)(=O)c2cccs2)CC1`: -3.64%.

For the compound `COc1ccc(OC)c(/C=N/NC(=O)c2ccc[n+](CC(=O)c3ccccc3)c2)c1`, the activation is -2.7%. With `CC(C)NC(=S)N1CCN(S(C)(=O)=O)CC1` the figure was 9.6%; with `Cc1ccc(Cl)cc1NC(=O)C1CCN(S(C)(=O)=O)CC1`, -5.8%.

In the case of `CN1CC(=O)N=C1N`, the activation was 6.53% and -3.63%.

In the case of `CC(C)COP(=O)(c1ccc(N(C)C)cc1)C(Nc1ccccc1)c1cccnc1` (stereo unspecified), the activation is 5.66%.

On to `CCN(CC)S(=O)(=O)c1ccc(N2CCN(C)CC2)c(NC(=O)Nc2ccccc2F)c1`, for which the activation is 4.2%. Next, `CCOc1ccc(S(=O)(=O)NCCSc2ccccc2)cc1`: -4.36%; `O=C(CCN1CCN(C/C=C/c2ccccc2)CC1)Nc1ccccc1Cl`: 8.05%. Next, `COc1ccc(Nc2ncc(C(=O)N3CCN(c4ccccc4OC)CC3)c3ccccc23)cc1`: 30.4% (active). For `CCCCNc1nc2ccccc2nc1NS(=O)(=O)c1cccs1`, the activation was 10.7%. With `CCOC(=O)C1=CN(Cc2ccc(Br)cc2)S(=O)(=O)NC1C` (stereo unspecified) the figure was -3.39%; with `CN(C)/C=C(/C(=O)c1ccc(F)cc1)S(=O)(=O)c1ccc(F)cc1`, 2.38%; with `COc1ccccc1N1CCN(C(=O)c2ccc(S(=O)(=O)N3CCCCC3)cc2)CC1`, -4.47%.

`O=C(CCNS(=O)(=O)c1ccccc1C(F)(F)F)NCc1ccc2c(c1)OCO2`: the activation is 32.1% (active).

Turning to `COc1cccc(C(=O)OCc2cc(=O)oc3c(C)c(C)ccc23)c1OC`, the activation is 1.33%. With `O=C(CCNS(=O)(=O)c1ccccc1C(F)(F)F)Nc1ccncc1`, the activation was 1.72%. With `CCCc1cc(=O)oc2c(C)c(OCC(=O)Nc3ccccn3)ccc12` the figure was -8.09%. With `Cc1nn(C)cc1C(=O)NNC(=S)Nc1ccc(Cl)cc1` the figure was -4.7%; with `CC1CCCN(S(=O)(=O)c2ccc(N(C(=O)c3cnccn3)C(C(=O)NC3CCCCC3)c3cccs3)cc2)C1` (stereo unspecified), 3.94%; with `O=C(Cn1nc(C(=O)O)c2ccccc2c1=O)Nc1ccc(F)cc1`, 2.68%. With `COc1ccc(OC)c(Nc2nc3ccccc3n3cnnc23)c1`, the activation is -2.95%.

As for `Cc1ccc(-c2nnc(Nc3ccc(C(=O)N(C)C)cc3)c3ccccc23)cc1S(N)(=O)=O`, the activation was 6.07%.

For `CCCNc1ncnc2sc(C)c(C)c12`, the activation was -0.52%.

As for `CCCn1c(C)cc(C(=O)COC(=O)c2c(C)nn(-c3ccccc3)c2C)c1C`, the activation was 0.04%.
